Experimental data from PubChem BioAssay.
Calls of active or inactive are those of the source.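 The calls were made as follows, unless noted: active = GFP response above 150% of the DMSO level; inconclusive = fewer than 70 events counted for a yeast strain; inactive = the rest.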

Key:
[1] = RPL19A-GFP modulators, yeast TOR pathway, confirmation, cell-based, S. cerevisiae, flow cytometry, cherry picks, mother/daughter gates (AID 2270;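 active = GFP response below 50% of the DMSO control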); conditions: S. cerevisiae RPL19A-GFP strain, 3 h, at 10 µM, stronger effect = lower value, 100 = same GFP as DMSO wells
[2] = LAP4-GFP expression modulators in yeast, confirmation, cell-based, cherry picks, flow cytometry, mother/daughter gates (AID 2271;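 active = GFP response above 150% of the DMSO control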;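 also: ratio of sample to DMSO plate mean so 100% equals DMSO level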); conditions: S. cerevisiae LAP4-GFP strain, 3 h, at 10 µM, stronger effect = higher value, 100 means same as DMSO control
Procedure, shortened: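 Measured by: GFP by flow cytometry. Test system: GFP-fusion yeast strain. Input: yeast cells seeded at OD600 of 0.2. Timing: 30 °C, 3 h compound incubation, rotating. Buffer or medium: synthetic complete medium for yeast. Benchmarks: DMSO-only negative wells, rapamycin 400 ng/mL positive wells. Compound: 10 µM single dose.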

[3] = modulators of MEP2-GFP levels in yeast, confirmation, S. cerevisiae, flow cytometry GFP, cherry picks (AID 2272;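 active = GFP response above 150% of the DMSO control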;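 also: ratio of well signal to plate DMSO mean so 100% equals DMSO level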); conditions: S. cerevisiae MEP2-GFP strain, 3 h, at 10 µM, stronger effect = higher value
[4] = AGP1-GFP expression modulators, hit retest, confirmation, cell-based, flow cytometry, S. cerevisiae, cherry picks (AID 2273);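 also: median GFP channel fluorescence over the whole cell population gate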; conditions: S. cerevisiae AGP1-GFP strain, 3 h, at 10 µM
[5] = modulators of CIT2-GFP expression in yeast, confirmation, S. cerevisiae, GFP fusion, cherry picks, mother/daughter gates (AID 2274); conditions: S. cerevisiae CIT2-GFP strain, flow cytometry, 3 h, at 10 µM, stronger effect = higher value
[6] = measured here: daughter cell gate
[7] = measured here: mother cell gate
[8] = measured here: daughter cell gate response
[9] = measured here: mother cell gate response

Compound | GFP response vs DMSO [1] | GFP response vs DMSO [1, 6] | GFP response vs DMSO [1, 7] | GFP response relative to DMSO [2] | GFP response relative to DMSO [2, 8] | GFP response relative to DMSO [2, 9] | GFP response vs DMSO [3] | GFP response, % of DMSO [4] | GFP response, % of DMSO [5] | GFP response, % of DMSO [5, 6] | GFP response, % of DMSO [5, 7]
Cc1cc(C)c2sc(NC(=O)C3=COCCO3)nc2c1 | 95.8% (inactive) | 95.5% | 97.9% | 94.2% (inactive) | 95% | 96.5% | 99.5% (inactive) | 92.5% (inactive) | 102% (inactive) | 104% | 101%
COc1ccc(Br)cc1/C=N/NC(=O)Cn1nnnc1N | 99.2% (inactive) | 97.6% | 103% | 99.2% (inactive) | 97.6% | 100% | 109% (inactive) | 95.8% (inactive) | 104% (inactive) | 103% | 106%
Cc1ccc(CC2CC(=O)N(Cc3ccco3)C2=O)cc1 (stereo unspecified) | 102% (inactive) | 101% | 101% | 93.8% (inactive) | 97.2% | 94.2% | 95.7% (inactive) | 99.2% (inactive) | 107% (inactive) | 105% | 109%
CCCc1[nH]nc2c1C1(C(=O)N(CC)c3ccccc31)C(C#N)=C(N)O2 (stereo unspecified) | 96.6% (inactive) | 95.9% | 96.9% | 96.7% (inactive) | 97.6% | 94% | 98.3% (inactive) | 98.5% (inactive) | 101% (inactive) | 99.1% | 101%
CCc1nn2c(N3CCOCC3)cc(C)nc2c1-c1ccc(F)cc1 | 99.8% (inactive) | 99.8% | 98.4% | 104% (inactive) | 104% | 104% | 106% (inactive) | 98.6% (inactive) | 95.8% (inactive) | 101% | 94.9%
CC(Oc1ccc(Cl)cc1Cl)C(=O)NC1=NN(c2ccccc2)C(=O)C1 (stereo unspecified) | 95.8% (inactive) | 98.9% | 96.4% | 101% (inactive) | 101% | 98.3% | 98.3% (inactive) | 102% (inactive) | 98.3% (inactive) | 99.1% | 97.3%
CC(=O)c1sc(NC(=O)c2ccco2)nc1-c1ccccc1 | 98.4% (inactive) | 101% | 96.5% | 107% (inactive) | 101% | 108% | 103% (inactive) | 94.9% (inactive) | 110% (inactive) | 112% | 108%
Clc1ccc(-n2cccc2)cn1 | 101% (inactive) | 99.2% | 102% | 93.8% (inactive) | 95.6% | 95.2% | 100% (inactive) | 96.3% (inactive) | 99.1% (inactive) | 98.1% | 101%
C=CCn1c(C)c(/C=C/c2cc[n+](C)cc2)c2ccccc21 | 99.6% (inactive) | 99.8% | 98.1% | 133% (inactive) | 136% | 129% | 147% (inactive) | 101% (inactive) | 141% (inactive) | 142% | 139%
CC(C)(C)C1=CC=C(C(C)(C)C)C(=O)C1=O | 102% (inactive) | 102% | 99.7% | 136% (inactive) | 131% | 136% | 104% (inactive) | 98.7% (inactive) | 104% (inactive) | 104% | 96.8%
O=C(OCC(=O)N1CCN(C(=O)c2ccco2)CC1)c1cc(-c2ccccc2)nc2ccccc12 | 76.3% (inactive) | 66.6% | 70.5% | 161% (active) | 117% | 153% | 130% (inactive) | 136% (inactive) | 134% (inactive) | 114% | 130%
O=C(OCc1ccco1)c1ccc(S(=O)(=O)N2CCCCC2)cc1 | 101% (inactive) | 97.9% | 101% | 98.2% (inactive) | 97.5% | 98.4% | 99% (inactive) | 96.1% (inactive) | 102% (inactive) | 99.2% | 91.9%
O=[N+]([O-])c1cc(C(F)(F)F)ccc1NCCc1ccccn1 | 98.8% (inactive) | 99.3% | 99.7% | 96.5% (inactive) | 92.2% | 96.5% | 102% (inactive) | 98.9% (inactive) | 106% (inactive) | 106% | 106%
O=C(c1c(F)cccc1F)N1CCN(c2ccccc2F)CC1 | 99.4% (inactive) | 99.1% | 98.4% | 103% (inactive) | 102% | 103% | 100% (inactive) | 92.1% (inactive) | 107% (inactive) | 106% | 106%
CCC(=O)N/C(N)=N/c1nc2ccccc2o1 | 83.5% (inactive) | 85.1% | 84.8% | 110% (inactive) | 106% | 112% | 109% (inactive) | 96.2% (inactive) | 98.3% (inactive) | 97.2% | 99.7%
NC(N)=N/N=C/c1ccc(OCc2ccc(Cl)cc2Cl)cc1 | 88.9% (inactive) | 82.8% | 87.2% | 115% (inactive) | 106% | 121% | 105% (inactive) | 99.1% (inactive) | 85.5% (inactive) | 80.7% | 84.3%
